Measurements from different studies.
Protocols differ between the studies behind these lines.
Target: 5'-AMP-activated protein kinase catalytic subunit alpha-2 (PRKAA2, Homo sapiens, UniProt P54646)

| SMILES | observed | technique | concentration | remaining binding |
| --- | --- | --- | --- | --- |
| Cc1cnc(Nc2ccc(C(=O)N3CCC(N4CCCC4)CC3)cc2)nc1-c1cc2ccccc2s1 | binding | competition with immobilised ligand | 1 µM | 7% |
| CC(=O)c1c(NS(C)(=O)=O)c2cc(-c3ccc(Cl)cc3)c(-c3ccc(Cl)cc3Cl)nc2n(C)c1=O | cell-free assay | competition with immobilised ligand | 1 µM | 85% |
| Nc1ncc2c(n1)-c1c([nH]c3ccc(C#CC4CC4)cc13)CCCC2 | binding | competition with immobilised ligand | 1 µM | 85% |
| CN(C)c1nccc(-c2cnc3ncccn23)n1 | binding |  | 1 µM | 80% |
| C[C@H](c1ccc(F)cc1)N(Cc1cccc(C(=O)O)c1)C(=O)c1cnc2ccccc2c1 | cell-free assay | competition with immobilised ligand | 1 µM | 100% |
| O=C(NCCCN1CCOCC1)c1ccc(Nc2ncc(Cl)c(-c3ccc(Cl)s3)n2)cc1 | binding | competition with immobilised ligand | 1 µM | 17% |
| Cc1nc(N2CC[C@@H](O)C2)ncc1-c1cc(C(F)(F)F)cc2[nH]ncc12 | cell-free assay | competition with immobilised ligand | 1 µM | 100% |
| N[C@@H]1CCN(c2nccc(-c3cnn4ncccc34)n2)C1 | binding |  | 1 µM | 98% |
| CNC(=O)[C@@H]1CC[C@@H](n2c(-c3ccc4cnccc4c3)nc3ccc(C(=O)NCc4cccc(C(N)=O)c4)cc32)C1 | binding | competition with immobilised ligand | 1 µM | 91% |
| C[C@H]1CCN(c2nccc(-c3cnn4ncccc34)n2)C1 | binding |  | 1 µM | 84% |
| O=C(NCC1CCOCC1)c1n[nH]cc1NC(=O)c1c(F)cccc1F | binding | competition with immobilised ligand | 1 µM | 100% |
| O=C(NCCCN1CCOCC1)c1ccc(Nc2nccc(-c3cc4ccccc4s3)n2)cc1 | binding | competition with immobilised ligand | 1 µM | 41% |
| c1cnn2ncc(-c3ccnc(N4CCC45COC5)n3)c2c1 | binding |  | 1 µM | 91% |
| CCC(=O)N[C@@H]1CC[C@H](C(=O)N(C)c2ccc(-c3nc4ccccc4o3)cc2)C1 | cell-free assay | competition with immobilised ligand | 1 µM | 74% |
| FC(F)(F)Oc1cccc(-c2cnc3ccc(-c4ccncc4)nn23)c1 | cell-free assay | competition with immobilised ligand | 5 µM | 80% |
| c1cncc(-c2cccc(Nc3nccc(NC4CCCCC4)n3)c2)c1 | binding | competition with immobilised ligand | 10 µM | 23% |
| Cc1c(NC(=O)c2cc(C(N)=O)nc3cc(F)ccc23)c(C(F)(F)F)nn1Cc1ccc(C(C)(C)C)cc1 | cell-free assay | competition with immobilised ligand | 1 µM | 100% |
| F[C@@H]1CCN(c2nccc(-c3cnn4ncccc34)n2)C1 | binding |  | 1 µM | 100% |
| C=CC(=O)N1CCC(C(=O)NCC(=O)N2CCN(c3nc(-c4cnc(N)nc4C(F)F)nc(N4CCOCC4)n3)CC2)CC1 | binding | competition with immobilised ligand | 1 µM | 100% |
| CN(C)c1ncnc(-c2ccc3nc(Nc4cc(CN5CCN(C(=O)CC(F)(F)F)CC5)ccn4)[nH]c3c2)c1Cl | cell-free assay | competition with immobilised ligand | 1 µM | 100% |
| CN(C)c1nccc(-c2cnn3ncccc23)n1 | binding |  | 1 µM | 100% |
| COc1ncc2cc3ccccc3nc2c1C#N | cell-free assay | competition with immobilised ligand | 5 µM | 96% |
